Assay results from ChEMBL document CHEMBL2176971 (Bioorg Med Chem Lett, 2012).

What was measured:
[1] = Apparent volume of distribution in rat at 2 mg/kg, iv; format: ADME, organism-based; parameters: dose 2 mg/kg, route intravenous; settings: in vivo, read-out: Vz
[2] = AUCall in rat at 2 mg/kg, iv; format: ADME, organism-based; parameters: dose 2 mg/kg, route intravenous; settings: plasma
[3] = Cmax in rat at 2 mg/kg, iv; format: ADME, organism-based; parameters: dose 2 mg/kg, route intravenous; settings: in vivo
[4] = Cmax in dog at 2 mg/kg, iv; format: ADME, organism-based, Canis lupus familiaris; parameters: dose 2 mg/kg, route intravenous; settings: in vivo
[5] = Cmax in rat at 20 mg/kg, po; format: ADME, organism-based; parameters: dose 20 mg/kg, route oral; settings: in vivo
[6] = AUCall in dog at 2 mg/kg, iv; format: ADME, organism-based, Canis lupus familiaris; parameters: dose 2 mg/kg, route intravenous; settings: plasma
[7] = Tmax in dog at 10 mg/kg, po; format: ADME, organism-based, Canis lupus familiaris; parameters: dose 10 mg/kg, route oral; settings: in vivo
Method in brief: (§1)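 Dogs dosed orally at 10 mg/kg; plasma pharmacokinetic parameters determined.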

[8] = Apparent volume of distribution in dog at 2 mg/kg, iv; format: ADME, organism-based, Canis lupus familiaris; parameters: dose 2 mg/kg, route intravenous; settings: in vivo, read-out: Vz
[9] = AUCall in rat at 20 mg/kg, po; format: ADME, organism-based; parameters: dose 20 mg/kg, route oral; settings: plasma
[10] = Tmax in rat at 20 mg/kg, po; format: ADME, organism-based; parameters: dose 20 mg/kg, route oral; settings: in vivo
[11] = Cmax in dog at 10 mg/kg, po; format: ADME, organism-based, Canis lupus familiaris; parameters: dose 10 mg/kg, route oral; settings: in vivo; method in brief: as §1
Rattus norvegicus [12] = assay: AUCall in rat assessed as sulfoxide metabolite level at 20 mg/kg, po; format: ADME, organism-based, Plasma; parameters: dose 20 mg/kg, route oral; settings: in vivo
Method in brief: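 Rats given the parent sulfide compound orally at 20 mg/kg, with plasma monitored for its in vivo sulfoxide metabolite; exposure to that metabolite is reported as AUCall. A separate i.v. dose of 2 mg/kg in rats was also monitored for this metabolite.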

[13] = Oral bioavailability in dog at 10 mg/kg; format: ADME, organism-based, Canis lupus familiaris; settings: in vivo; method in brief: as §1
Rattus norvegicus [14] = assay: Drug metabolism in rat assessed as sulfoxide metabolite formation at 2 mg/kg, iv; format: ADME, organism-based; parameters: dose 2 mg/kg, route intravenous; settings: in vivo
Method in brief: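 Rats dosed i.v. at 2 mg/kg and plasma monitored in vivo for the sulfoxide metabolite. AUCall was also measured after 20 mg/kg oral dosing.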

[15] = AUCall in dog at 10 mg/kg, po; format: ADME, organism-based, Canis lupus familiaris; parameters: dose 10 mg/kg, route oral; settings: plasma
[16] = Solubility of the compound; format: physicochemical
[17] = Oral bioavailability in rat at 20 mg/kg; format: ADME, organism-based; settings: in vivo

| SMILES | Vd [1] [L/kg] | AUC [2] [ng·h/mL] | Cmax [3] [ng/mL] | also measured |
| --- | --- | --- | --- | --- |
| Cc1noc(-c2ccc3c(c2)c2c(n3CCCOc3cc(F)cc(F)c3)CCCC2)n1 | 22.1 | 404 | 821 | – |
| Cc1noc(-c2ccc3c(c2)c2c(n3CCCSc3cc(F)cc(F)c3)CCCC2)n1 | 3.64 | 1180 | 2990 | Cmax [4]: 3880 ng/mL; Cmax [5]: 955 ng/mL; AUC [6]: 1750 ng·h/mL; Tmax [7]: 2 h; Vd [8]: 1.8 L/kg; AUC [9]: 4230 ng·h/mL; Tmax [10]: 2.33 h; Cmax [11]: 625 ng/mL; AUC (Rattus norvegicus [12]): 143 ng·h/mL; bioavailability [13]: 34%; Drug metabolism (Rattus norvegicus [14]): Not Active; AUC [15]: 2010 ng·h/mL; solubility [16]: > 1000 µg/mL |
| Cc1noc(-c2ccc3c(c2)c2c(n3CC(F)COc3cc(F)cc(F)c3)CCCC2)n1 (stereo not drawn) | 5.52 | 691 | 1710 | Cmax [5]: 747 ng/mL; AUC [9]: 3140 ng·h/mL; Tmax [10]: 2.67 h; bioavailability [17]: 38% |

Continued, in another order:

| Vd [1] [L/kg] | AUC [2] [ng·h/mL] | Cmax [3] [ng/mL] | SMILES | also measured |
| --- | --- | --- | --- | --- |
| 11.3 | 521 | 182 | COC(=O)c1ccc2c(c1)c1c(n2CCCNc2nc(OC)cc(OC)n2)CCCC1 | – |
| 3.51 | 902 | 1080 | COc1cc(OC)nc(NCCCn2c3c(c4cc(S(C)(=O)=O)ccc42)CCCC3)n1 | – |
| 18.9 | 497 | 1050 | CCc1cc(CC)nc(OCCCn2c3c(c4cc(-c5nc(C)no5)ccc42)CCCC3)n1 | – |
| 3.96 | 520 | 1240 | Cc1noc(-c2ccc3c(c2)c2c(n3CCCS(=O)(=O)N(C)C)CCCC2)n1 | – |
